The test system of data set [1] is Rattus norvegicus. As to the kind of experiment: Antidepressant activity in Sprague-Dawley rat model of reserpine-induced depression assessed as reduction in total time spent in center at 6 to 24 mg/kg, ip administered twice daily for 2 weeks measured for 5 mins by open field test. It is filed as functional, organism-based. In a few lines: (§1)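 Female SD rats (6-8 weeks, 200 g) given reserpine 4 mg/Kg ip daily to induce depression; test agent in 5% DMSO, 2% Tween 80, 5% glucose, ip twice daily for two weeks. Open field: 100×100 cm box, 25 squares, walls about 42 cm, tested 7:30–12:00. Rat placed in central square; centre time, grid crossings, rearing and grooming recorded over 5 min. n=8, mean ± SD.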

The nature of data set [2]: Ratio of drug uptake in Sprague-Dawley rat brain to plasma at 48 mg/kg, ip after 30 mins by LC-MS/MS analysis. The conditions noted are these: read-out: BPR. It is filed as ADME, organism-based. The method, boiled down: (§2)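 Nine female SD rats, three per time point, single ip dose of 48 mg/Kg. At 0.5, 2 and 4 h rats were anesthetized with CO2. Heart blood was taken into EDTA-K2 and centrifuged 1500 g, 10 min, for plasma. Brain was weighed and homogenized 1:5 in 20% methanol-water. LC-MS/MS on a C18 column. Mean of 3.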

Data set [3] concerns Rattus norvegicus. As to the kind of experiment: In vivo inhibition of acid sphingomyelinase in Sprague-Dawley rat model of reserpine-induced depression assessed as reduction in enzyme activity in cerebral cortex at 24 mg/kg, ip administered twice daily for 2 weeks measured post-last dose by NBD-sphingomyelin substrate-based fluorescence assay (reference value: 53%). The arrangement: scale not given: the % may be the effect or the level left.

Data set [4] in a line: Ratio of drug uptake in Sprague-Dawley rat brain to plasma at 48 mg/kg, ip after 4 hrs by LC-MS/MS analysis. It counts as ADME, organism-based. Particulars: read-out: BPR. In a few lines: as §2
The nature of data set [5]: Drug concentration in Sprague-Dawley rat plasma at 48 mg/kg, ip after 0.5 hrs by LC-MS/MS analysis. It counts as ADME, organism-based. The method, boiled down:
as §2

Another data set concerns NIH3T3. As to the kind of experiment: Cytotoxicity against mouse NIH/3T3 cells assessed as reduction in cell viability after 24 hrs by MTT assay. It is filed as cell-based. Particulars: Mus musculus, NIH3T3, 24 h. The method, boiled down: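 NIH3T3 cells in DMEM with 10 % FBS at 37 °C, 5 % CO₂, grown overnight, then inhibitor added for 24 h; viability read by MTT.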
In general terms: Tetrazolium assays rely on reduction of a dye to a coloured formazan, in cell work by metabolically active cells.

Data set [6] is described as follows: Drug concentration in Sprague-Dawley rat brain at 48 mg/kg, ip after 2 hrs by LC-MS/MS analysis. It is filed as ADME, organism-based. The conditions noted are these: read-out: Drug uptake. The method, boiled down: as §2
Data set [7] is described as follows: Drug uptake in human CMEC/D3 cells at 40 uM after 0.5 to 4 hrs by HPLC analysis. It counts as ADME, cell-based. Particulars: hcmec/d3, 40 µM. In a few lines: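 hCMEC/D3 cells seeded at 2×10^5/well and grown to 80%. Compound added at a final 40 μM; serum-free medium as control. At time points, cells washed with ice-cold PBS, lysed on ice 30 min, spun 12000 rpm, 4 °C, 15 min. Lysate protein by BCA and compound content measured; uptake rate = lysate concentration/dose concentration. n=3.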

The nature of data set [8]: Drug concentration in Sprague-Dawley rat brain at 48 mg/kg, ip after 4 hrs by LC-MS/MS analysis. It counts as ADME, organism-based. The conditions noted are these: read-out: Drug uptake. In a few lines: as §2
Data set [9] concerns the target T1, Sphingomyelin phosphodiesterase (Homo sapiens, UniProt P17405).
T1 sequence (P17405 whole entry): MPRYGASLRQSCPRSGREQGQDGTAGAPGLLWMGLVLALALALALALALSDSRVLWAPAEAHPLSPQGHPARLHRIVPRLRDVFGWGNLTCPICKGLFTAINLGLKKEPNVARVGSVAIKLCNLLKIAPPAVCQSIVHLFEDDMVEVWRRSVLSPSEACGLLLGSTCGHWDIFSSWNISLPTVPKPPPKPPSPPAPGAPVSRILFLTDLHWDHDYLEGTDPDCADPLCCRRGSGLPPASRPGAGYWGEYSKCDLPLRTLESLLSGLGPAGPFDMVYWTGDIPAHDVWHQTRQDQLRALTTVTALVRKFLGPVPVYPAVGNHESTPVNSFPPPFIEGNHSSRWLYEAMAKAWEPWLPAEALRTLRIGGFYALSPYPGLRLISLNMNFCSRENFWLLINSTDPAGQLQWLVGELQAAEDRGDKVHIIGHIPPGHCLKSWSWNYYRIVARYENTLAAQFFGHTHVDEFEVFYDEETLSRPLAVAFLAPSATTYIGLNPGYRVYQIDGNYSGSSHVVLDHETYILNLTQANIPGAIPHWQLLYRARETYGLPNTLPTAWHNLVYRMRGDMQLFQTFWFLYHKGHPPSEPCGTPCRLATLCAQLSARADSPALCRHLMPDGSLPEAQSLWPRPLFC
As to the kind of experiment: Inhibition of human Huh7 cell derived acid sphingomyelinase using NBD-sphingomyelin as substrate after 30 mins by fluorescence based assay. The method, boiled down:
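Cultured cells were lysed in 25 mM Tris-HCl pH 7.4, 5 mM EDTA, sonicated and cleared at 300 g. 400 μg protein incubated with NBD-sphingomyelin in 100 mM sodium acetate pH 4.7, 1% Triton X-100, 40 mM CaCl2, 100 μM ZnCl2. Inhibitors added in DMSO, 37 °C, 30 min. Stopped with chloroform/methanol 2:1; NBD-ceramide fluorescence after TLC.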

The target in data set [10] is T1, Sphingomyelin phosphodiesterase. As to the kind of experiment: Inhibition of recombinant human acid sphingomyelinase (His62 to Pro628 residues) using NBD-sphingomyelin as substrate after 30 mins by fluorescence based assay. The method, boiled down:
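Buffer 100 mM sodium acetate pH 4.7, 1% Triton X-100, 40 mM CaCl2, 100 μM ZnCl2. Inhibitors in DMSO at various concentrations, 37 °C, 30 min. NBD-ceramide fluorescence after chloroform/methanol extraction and TLC.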

Data set [11] is described as follows: Ratio of drug uptake in Sprague-Dawley rat brain to plasma at 48 mg/kg, ip after 2 hrs by LC-MS/MS analysis. It is filed as ADME, organism-based. Particulars: read-out: BPR. The method, boiled down:
as §2

The subject of data set [12] is Rattus norvegicus. As to the kind of experiment: Antidepressant activity in Sprague-Dawley rat model of reserpine-induced depression assessed as increase in grooming frequency at 6 to 24 mg/kg, ip administered twice daily for 2 weeks measured for 5 mins by open field test. It counts as functional, organism-based. In a few lines: as §1
Data set [13] concerns Rattus norvegicus. As to the kind of experiment: Reversal of reserpine-induced inhibition of neurogenesis in ip dosed Sprague-Dawley rat hippocampus administered twice daily for 2 weeks by EDU-incorporation assay. It counts as functional, organism-based. In a few lines:
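Rats given EDU 8 mg/kg twice in 1 day and sacrificed 96 h later. Brains shock-frozen and sectioned, washed with 2 mg/mL glycine and PBS, stained with 1X Click-iT solution for 30 min, washed with 0.5% Triton X-100. Counterstained with 1X Hoechst 33342 for 30 min, then imaged by fluorescence microscopy. n=5.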

Data set [14] in a line: Drug concentration in Sprague-Dawley rat plasma at 48 mg/kg, ip after 4 hrs by LC-MS/MS analysis. It is filed as ADME, organism-based. In a few lines: as §2

pIC50: −log10 of the molar value. The source made the active and inactive calls. The rule behind the calls is not given here.

As a reminder, the pIC50 is the IC50 on a negative log10 scale, so that one unit is a factor of ten.

In the case of `O=C(NO)c1cc(OCc2ccc(-c3ccc(Cl)cc3)cc2)no1`, the result with Rattus norvegicus [1] and with Rattus norvegicus [12] was Active. The Kp at 0.5 h in data set [2] stood at 2.94. Moreover, the Activity is 27% in the data set on Rattus norvegicus [3] and “Dose-dependent effect” with Rattus norvegicus [13]. Besides, the Kp at 4 h in data set [4] was 9.55. In [5], this compound returned a concentration at 0.5 h of 709 ng/mL. The negative-log IC50 (pIC50) is 3.79 with NIH3T3, 6.49 in data set [9] and 5.47 in data set [10]. Moreover, the concentration at 2 h in [6] was found to be 4760 ng/g. In data set [7], the Drug uptake entry was “Active”. Also, the concentration at 4 h in data set [8] was 1300 ng/g; in data set [14], 144 ng/mL. In data set [11], the Kp at 2 h is 6.49.

These data come from ChEMBL document CHEMBL4376888, “Discovery of Potent, Selective, and Direct Acid Sphingomyelinase Inhibitors with Antidepressant Activity” (J Med Chem, 2020).
